The results in this text go back to ChEMBL document CHEMBL2203147 (ACS Med Chem Lett, 2011).

Active and inactive are the calls of the source. The rule behind the calls is not given here.

A short description of data set [1]: Aqueous solubility of the compound. Format: physicochemical.
For data set [2], the system named is Rattus norvegicus. Description: Induction of yawning in Sprague-Dawley rat at 10 mg/kg, sc pre-treated with 32 mg/kg D3 receptor antagonist SB-277011A measured 30 mins post dose. Format: functional, organism-based. An outline of the steps: (§1)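 The selective antagonist (D3: SB-277011A; D2: L-741,626) was given before the subcutaneous agonist dose. Yawning was then scored in rats.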

The species entered for data set [3] is Rattus norvegicus. The note with it: Sprague-Dawley, 10 mg/kg.
Data set [4] concerns Rattus norvegicus. Kind of data set: Induction of hypothermia in Sprague-Dawley rat at 10 mg/kg, sc pre-treated with 1 mg/kg D2 receptor antagonist L-741,626 measured 30 mins post dose.
Data set [5] deals with Rattus norvegicus. Kind of data set: Induction of yawning in Sprague-Dawley rat at 1 mg/kg, sc after 60 mins. It counts as functional, organism-based. Further details: dose 1 mg/kg.
For data set [6], the system named is Rattus norvegicus. Kind of data set: Induction of hypothermia in Sprague-Dawley rat at 3.2 mg/kg, sc after 60 mins. Format: functional, organism-based. Further details: dose 3.2 mg/kg. An outline of the steps:
(§2)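 Readout is the change in core body temperature in rats after subcutaneous agonist dosing. Statistical significance was assessed at P < 0.05, 0.005 and 0.001.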

Data set [7] concerns Rattus norvegicus. Kind of data set: Induction of hypothermia in Sprague-Dawley rat at 10 mg/kg, sc after 60 mins. It counts as functional, organism-based. More on the design: dose 10 mg/kg. In a few lines: as §2
Data set [8] deals with Rattus norvegicus. Description: Induction of yawning in sc dosed Sprague-Dawley rat after 60 mins. It counts as functional, organism-based.
For data set [9], the system named is Rattus norvegicus. Kind of data set: Induction of yawning in Sprague-Dawley rat at 0.01 to 10 mg/kg, sc after 60 mins. It counts as functional, organism-based.
Data set [10] addresses D(3) dopamine receptor (Homo sapiens) (UniProt P35462). Description: Agonist activity at human dopamine D3 receptor expressed in CHOp cells assessed as […] quinpirole-induced mitogenesis after 24 hrs relative to quinpirole. Format: functional, cell-based. In a few lines: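 Mitogenesis functional assay on cloned human D3 receptor expressed in CHO cells. Quinpirole serves as the standard D3 agonist control. Readouts are EC50 and maximal stimulation, expressed as a percentage of the quinpirole maximum.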

Data set [11] concerns Rattus norvegicus. Description: Induction of yawning in Sprague-Dawley rat at 1 mg/kg, sc pre-treated with 1 mg/kg D2 receptor antagonist L-741,626 measured 30 mins post dose. Format: functional, organism-based. In a few lines: as §1
For data set [12], the system named is Rattus norvegicus. Kind of data set: Induction of yawning in Sprague-Dawley rat at 1 mg/kg, sc pre-treated with 32 mg/kg D3 receptor antagonist SB-277011A measured 30 mins post dose. It counts as functional, organism-based. An outline of the steps: as §1
In data set [13] the test system is Rattus norvegicus. Description: Induction of yawning in Sprague-Dawley rat at 0.01 mg/kg, sc after 60 mins. Format: functional, organism-based. Further details: dose 0.01 mg/kg.
The test system of data set [14] is Rattus norvegicus. Description: Induction of yawning in Sprague-Dawley rat at 10 mg/kg, sc pre-treated with 1 mg/kg D2 receptor antagonist L-741,626 measured 30 mins post dose. Format: functional, organism-based. An outline of the steps:
as §1

The target of data set [15] is D(1A) dopamine receptor (Homo sapiens) (UniProt P21728). Kind of data set: Displacement of [3H]SCH-23390 from human cloned dopamine D1 receptor expressed in LhD1 cells at 10000 nM after 60 mins by scintillation counter. Format: cell-based.
Data set [16] deals with Rattus norvegicus. Description: Induction of yawning in Sprague-Dawley rat at 0.1 to 10 mg/kg, sc after 60 mins. It counts as functional, organism-based.
The species entered for data set [17] is Rattus norvegicus. Description: Selectivity ratio of Ki for Sprague-Dawley rat dopamine D2-like receptor to Ki for Sprague-Dawley rat dopamine D3 receptor.
In data set [18] the target is D(2) dopamine receptor (Rattus norvegicus, UniProt P61169). Kind of data set: Displacement of [3H]Spiperone from Sprague-Dawley rat dopamine D2-like receptor after 90 mins.
The target in data set [19] is D(3) dopamine receptor (Rattus norvegicus, UniProt P19020). Kind of data set: Displacement of [3H]R(+)-7-OH-DPAT from Sprague-Dawley rat dopamine D3 receptor after 90 mins.
Data set [20] can be described thus: Displacement of [3H]SCH 23390 from Sprague-Dawley rat dopamine D1-like receptor after 90 mins.
The species named for data set [21] is Rattus norvegicus. Description: Selectivity ratio of Ki for Sprague-Dawley rat dopamine D1-like receptor to Ki for Sprague-Dawley rat dopamine D3 receptor.
For data set [22], the species on record is Rattus norvegicus. The note with it: Sprague-Dawley, 10 mg/kg. This is another data set of the same source.
The species entered for data set [23] is Rattus norvegicus. The note with it: Sprague-Dawley, 0.32 mg/kg.

Chain of D(2) dopamine receptor (P61169 whole entry): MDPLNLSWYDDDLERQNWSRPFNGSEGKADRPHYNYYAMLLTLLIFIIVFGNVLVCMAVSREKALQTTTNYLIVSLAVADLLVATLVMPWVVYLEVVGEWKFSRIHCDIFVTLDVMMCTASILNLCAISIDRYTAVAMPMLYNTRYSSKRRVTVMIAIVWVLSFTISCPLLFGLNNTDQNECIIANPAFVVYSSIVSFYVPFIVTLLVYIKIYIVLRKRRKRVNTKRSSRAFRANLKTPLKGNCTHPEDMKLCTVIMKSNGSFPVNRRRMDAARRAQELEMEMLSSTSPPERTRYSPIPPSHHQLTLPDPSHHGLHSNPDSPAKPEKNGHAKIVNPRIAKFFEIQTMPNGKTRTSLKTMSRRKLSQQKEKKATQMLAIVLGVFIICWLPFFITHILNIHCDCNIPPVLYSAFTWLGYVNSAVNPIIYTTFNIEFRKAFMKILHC
Chain of D(3) dopamine receptor (P19020 whole entry): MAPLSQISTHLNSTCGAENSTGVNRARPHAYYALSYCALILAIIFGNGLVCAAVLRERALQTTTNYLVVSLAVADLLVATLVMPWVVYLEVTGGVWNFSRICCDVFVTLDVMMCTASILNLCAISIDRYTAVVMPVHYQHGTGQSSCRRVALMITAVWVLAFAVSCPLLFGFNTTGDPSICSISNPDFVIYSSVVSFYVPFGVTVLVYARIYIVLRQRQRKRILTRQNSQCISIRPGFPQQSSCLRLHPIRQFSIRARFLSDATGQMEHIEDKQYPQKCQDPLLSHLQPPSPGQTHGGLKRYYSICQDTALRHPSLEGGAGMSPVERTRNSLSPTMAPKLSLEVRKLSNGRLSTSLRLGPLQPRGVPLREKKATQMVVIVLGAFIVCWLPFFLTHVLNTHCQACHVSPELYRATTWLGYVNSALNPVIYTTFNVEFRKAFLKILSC
Chain of D(1A) dopamine receptor (Homo sapiens) (P21728 whole entry): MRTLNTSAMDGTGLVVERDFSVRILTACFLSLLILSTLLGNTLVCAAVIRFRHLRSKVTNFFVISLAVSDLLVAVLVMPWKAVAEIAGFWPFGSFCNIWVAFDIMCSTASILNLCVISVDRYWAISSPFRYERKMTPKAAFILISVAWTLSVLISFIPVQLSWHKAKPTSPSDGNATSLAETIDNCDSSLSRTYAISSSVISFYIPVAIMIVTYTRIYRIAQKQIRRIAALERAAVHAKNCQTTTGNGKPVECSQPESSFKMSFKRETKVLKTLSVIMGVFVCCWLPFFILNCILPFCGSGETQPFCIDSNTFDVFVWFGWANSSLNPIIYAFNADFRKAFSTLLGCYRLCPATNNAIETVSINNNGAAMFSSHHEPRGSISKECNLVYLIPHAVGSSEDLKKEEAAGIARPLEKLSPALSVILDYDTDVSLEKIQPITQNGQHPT
Chain of D(3) dopamine receptor (Homo sapiens) (P35462 whole entry): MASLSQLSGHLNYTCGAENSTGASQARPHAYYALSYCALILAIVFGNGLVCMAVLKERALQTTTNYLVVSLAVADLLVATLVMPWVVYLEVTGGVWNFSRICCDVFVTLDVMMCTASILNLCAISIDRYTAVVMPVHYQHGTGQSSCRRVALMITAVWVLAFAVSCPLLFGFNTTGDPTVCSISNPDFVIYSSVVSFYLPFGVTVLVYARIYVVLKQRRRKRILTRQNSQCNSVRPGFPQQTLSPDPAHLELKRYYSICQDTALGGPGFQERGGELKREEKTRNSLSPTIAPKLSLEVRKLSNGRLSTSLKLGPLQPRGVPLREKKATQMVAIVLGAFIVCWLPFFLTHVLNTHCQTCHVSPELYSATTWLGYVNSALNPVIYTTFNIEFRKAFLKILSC

Turning to `CCCN(CC[C@]1(O)C[C@H](NC(=O)c2ccc3ccccc3c2)C1)[C@H]1CCc2nc(N)sc2C1.Cl`, the solubility in data set [1] was greater than 100 mg/mL. Moreover, the outcome in [2], in data set [6], in [12] and in data set [15] was inactive. In data set [3], this compound displayed a deltaT of 0.75 °C. Further, the result in data set [4], in data set [5], in data set [7], in data set [9], in data set [11] and in data set [13] was Active. Besides, in data set [14], the result was Active. Also, the Activity entry in data set [8] was “Dose-dependent effect”. For the same compound, the Emax in [10] came out at 103%.
For the compound `CCCN(CC[C@]1(O)C[C@@H](NC(=O)c2ccc3ccccc3c2)C1)[C@H]1CCc2nc(N)sc2C1.Cl`, the solubility in [1] is greater than 100 mg/mL. Further, the result in [5] and in data set [16] was Active. For the same compound, in data set [8], the Activity result was “Dose-dependent effect”.
With `CCCN(CC[C@H]1C[C@@H](NC(=O)c2ccc3ccccc3c2)C1)[C@H]1CCc2nc(N)sc2C1`, the Ratio Ki in data set [17] was determined as 1630; in data set [21], 8820. Also, the figures for the Ki in data set [18], in data set [19] and in data set [20] were 564 nM, 0.35 nM and 3060 nM, respectively.
For `CCCN(CC[C@]1(O)CC[C@H](NC(=O)c2ccc3ccccc3c2)CC1)[C@H]1CCc2nc(N)sc2C1` the same measures were 3820, 15100, 3550 nM, 0.93 nM and 14100 nM.
As to `CCCN(CC[C@]1(O)CC[C@@H](NC(=O)c2ccc3ccccc3c2)CC1)[C@H]1CCc2nc(N)sc2C1`, the Ratio Ki in data set [17] was 1040; in data set [21] it was 7370. The Ki is 1630 nM in [18], 1.6 nM in [19] and 11600 nM in data set [20].
For `CCCN(CC[C@H]1CC[C@H](NC(=O)c2ccc3ccccc3c2)CC1)[C@H]1CCc2nc(N)sc2C1`, in data set [1], the solubility is greater than 50 mg/mL. The Ki in [20] was greater than 5000 nM.
`CCCN(CC[C@H]1CC[C@H](NC(=O)/C=C/c2ccccc2)CC1)[C@H]1CCc2nc(N)sc2C1` yielded a solubility in data set [1] greater than 50 mg/mL.
Regarding `CCCN(CC[C@H]1C[C@H](NC(=O)c2ccc3ccccc3c2)C1)[C@H]1CCc2nc(N)sc2C1`, the values for the Ratio Ki in data set [17] and in [21] were 1420 and 14800, respectively. Besides, the Ki in [18] was found to be 584 nM; in [19], 0.41 nM; in data set [20], 6120 nM.
Turning to `CCCN[C@H]1CCc2nc(N)sc2C1` [PRAMIPEXOLE], in data set [7], the result was Active. Also, the Activity entry in data set [8] is “Dose-dependent effect”. In data set [22], the inhibition result is “Active”. Also, the values for the Ki in data set [19] and in [20] were 0.45 nM and greater than 10000 nM, respectively. For the same compound, the deltaT in data set [23] was 0.75 °C.
